≈ marks a conversion by molar mass, not a printed value. Calls of active or inactive are those of the source. No cut-off for these calls is given here.
Columns and labels:
Type in all cases: functional
Candida albicans = assay: Antifungal activity against Candida albicans ATCC 10231 assessed as growth inhibition at 1000 ug/mL after 24 hrs by disk diffusion assay; settings: for zone of inhibition at 1000 µg/mL: ATCC 10231, 24 h, read-out: DIZ
Outline: (§1)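 Disk diffusion on nutrient agar, inoculum spread evenly. Disks of 6 mm Whatman No. 1 paper, dry-heat sterilized at 121 °C for 1 h, soaked in test compound at 1000 (micro)g/mL. Norfloxacin and chlorothalonil disks as positive controls, DMSO disks as negative control. Plates incubated 24 h at 37 °C. Inhibition zone diameter measured in mm.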

Pseudomonas aeruginosa [1] = assay: Antibacterial activity against Pseudomonas aeruginosa ATCC 15442 assessed as growth inhibition at 1000 ug/mL after 24 hrs by disk diffusion assay; settings: for zone of inhibition at 1000 µg/mL: ATCC 15442, 24 h, read-out: DIZ; outline: as §1
Staphylococcus aureus [2] = assay: Antibacterial activity against Staphylococcus aureus ATCC 6538 assessed as growth inhibition at 1000 ug/mL after 24 hrs by disk diffusion assay; settings: for zone of inhibition at 1000 µg/mL: ATCC 6538, 24 h, read-out: DIZ; outline: as §1
Escherichia coli [3] = assay: Antibacterial activity against Escherichia coli ATCC 8099 assessed as growth inhibition at 1000 ug/mL after 24 hrs by disk diffusion assay; settings: for zone of inhibition at 1000 µg/mL: ATCC 8099, 24 h, read-out: DIZ; outline: as §1
Bacillus cereus [4] = assay: Antibacterial activity against Bacillus cereus ATCC 14579 assessed as growth inhibition at 1000 ug/mL after 24 hrs by disk diffusion assay; settings: for zone of inhibition at 1000 µg/mL: ATCC 14579, 24 h, read-out: DIZ; outline: as §1
Pseudomonas aeruginosa [5] = assay: Antibacterial activity against Pseudomonas aeruginosa ATCC 15442 assessed as growth inhibition after 24 hrs by liquid dilution method; settings: ATCC 15442, 24 h
Outline: (§2)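 Liquid (tube) dilution. Compounds and positive controls in DMSO at 11 concentrations from 0.98 upward. Each tube held 1 mL compound solution plus bacterial or fungal inoculum and sterile water. Incubated 24 h, then checked for turbidity; MIC is the lowest concentration without growth. Chlorothalonil, norfloxacin and fluconazole as standards.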

Escherichia coli [6] = assay: Antibacterial activity against Escherichia coli ATCC 8099 assessed as growth inhibition after 24 hrs by liquid dilution method; outline: as §2
Staphylococcus aureus [7] = assay: Antibacterial activity against Staphylococcus aureus ATCC 6538 assessed as growth inhibition after 24 hrs by liquid dilution method; outline: as §2
Bacillus cereus [8] = assay: Antibacterial activity against Bacillus cereus ATCC 14579 assessed as growth inhibition after 24 hrs by liquid dilution method; settings: ATCC 14579, 24 h; outline: as §2

**Q.** How did the “diameter of the inhibition zone (DIZ)” value (Candida albicans) turn out when `Cc1ccc(Nc2ccc(N)c3nc[nH]c(=O)c23)cc1` was run?
**A.** Its value is “inactive”.

**Q.** What about the “diameter of the inhibition zone (DIZ)” value (Pseudomonas aeruginosa [1]) of the same compound?
**A.** The value was “inactive”.

**Q.** And the “diameter of the inhibition zone (DIZ)” value (Staphylococcus aureus [2])?
**A.** Its value is “inactive”.

**Q.** What about the “diameter of the inhibition zone (DIZ)” value (Escherichia coli [3]) of the same compound?
**A.** The value was “inactive”.

**Q.** And the “diameter of the inhibition zone (DIZ)” value (Bacillus cereus [4])?
**A.** Its value is “inactive”.

**Q.** With `Cc1ccccc1Nc1ccc(Nc2c(Cl)c(F)c(C#N)c(F)c2C#N)c2nc[nH]c(=O)c12` as the compound, how does the MIC (Pseudomonas aeruginosa [5]) read?
**A.** Its MIC is 208 µg/mL (≈ 450 µM).

**Q.** What about the zone of inhibition at 1000 µg/mL (Candida albicans) of the same compound?
**A.** The zone of inhibition at 1000 µg/mL was 7.5 mm.

**Q.** What about the zone of inhibition at 1000 µg/mL (Pseudomonas aeruginosa [1]) of the same compound?
**A.** Its zone of inhibition at 1000 µg/mL is 9.5 mm.

**Q.** What about the zone of inhibition at 1000 µg/mL (Staphylococcus aureus [2]) of the same compound?
**A.** Its zone of inhibition at 1000 µg/mL is 10.3 mm.

**Q.** And the zone of inhibition at 1000 µg/mL (Escherichia coli [3])?
**A.** The zone of inhibition at 1000 µg/mL was 9.7 mm.

**Q.** What about the zone of inhibition at 1000 µg/mL (Bacillus cereus [4]) of the same compound?
**A.** The zone of inhibition at 1000 µg/mL was 10.8 mm.

**Q.** What about the MIC (Escherichia coli [6]; ATCC 8099, 24 h) of the same compound?
**A.** Its MIC is 208 µg/mL (≈ 450 µM).

**Q.** What about the MIC (Staphylococcus aureus [7]; ATCC 6538, 24 h) of the same compound?
**A.** Its MIC is 208 µg/mL (≈ 450 µM).

**Q.** What about the MIC (Bacillus cereus [8]) of the same compound?
**A.** Its MIC is 52.1 µg/mL (≈ 113 µM).

**Q.** Which results are given for `CCN(CC)c1ccc(N)c2nc[nH]c(=O)c12`?
**A.** diameter of the inhibition zone (DIZ) (Candida albicans): inactive; zone of inhibition at 1000 µg/mL (Pseudomonas aeruginosa [1]): 7.5 mm; zone of inhibition at 1000 µg/mL (Staphylococcus aureus [2]): 7.3 mm; zone of inhibition at 1000 µg/mL (Escherichia coli [3]): 6 mm; zone of inhibition at 1000 µg/mL (Bacillus cereus [4]): 6 mm

**Q.** Which results are given for `Nc1ccc(Nc2ccc(Cl)cc2)c2c(=O)[nH]cnc12`?
**A.** diameter of the inhibition zone (DIZ) (Candida albicans): inactive; diameter of the inhibition zone (DIZ) (Pseudomonas aeruginosa [1]): inactive; diameter of the inhibition zone (DIZ) (Staphylococcus aureus [2]): inactive; diameter of the inhibition zone (DIZ) (Escherichia coli [3]): inactive; diameter of the inhibition zone (DIZ) (Bacillus cereus [4]): inactive

**Q.** What does the source list for `Cc1cc(C)cc(Nc2ccc(N)c3nc[nH]c(=O)c23)c1`?
**A.** diameter of the inhibition zone (DIZ) (Candida albicans): inactive; zone of inhibition at 1000 µg/mL (Pseudomonas aeruginosa [1]): 6.3 mm; diameter of the inhibition zone (DIZ) (Staphylococcus aureus [2]): inactive; diameter of the inhibition zone (DIZ) (Escherichia coli [3]): inactive; zone of inhibition at 1000 µg/mL (Bacillus cereus [4]): 6 mm

**Q.** With `N#Cc1c(Cl)c(Cl)c(Nc2ccccc2Nc2ccc([N+](=O)[O-])c3nc[nH]c(=O)c23)c(C#N)c1Cl` as the compound, how does the MIC (Pseudomonas aeruginosa [5]) read?
**A.** Its MIC is 125 µg/mL (≈ 237 µM).

**Q.** What about the “diameter of the inhibition zone (DIZ)” value (Candida albicans) of the same compound?
**A.** The value was “inactive”.

**Q.** What about the zone of inhibition at 1000 µg/mL (Pseudomonas aeruginosa [1]) of the same compound?
**A.** The zone of inhibition at 1000 µg/mL was 6.7 mm.

**Q.** And the zone of inhibition at 1000 µg/mL (Staphylococcus aureus [2])?
**A.** Its zone of inhibition at 1000 µg/mL is 7.3 mm.

**Q.** And the zone of inhibition at 1000 µg/mL (Escherichia coli [3])?
**A.** Its zone of inhibition at 1000 µg/mL is 7 mm.

**Q.** And the zone of inhibition at 1000 µg/mL (Bacillus cereus [4])?
**A.** The zone of inhibition at 1000 µg/mL was 11.2 mm.

**Q.** And the MIC (Escherichia coli [6]; ATCC 8099, 24 h)?
**A.** Its MIC is 167 µg/mL (≈ 316 µM).

**Q.** And the MIC (Staphylococcus aureus [7]; ATCC 6538, 24 h)?
**A.** The MIC was 250 µg/mL (≈ 475 µM).

**Q.** What about the MIC (Bacillus cereus [8]) of the same compound?
**A.** The MIC was 41.7 µg/mL (≈ 79.2 µM).

**Q.** `N#Cc1c(F)c(Cl)c(Nc2ccc(Nc3ccccc3)c3c(=O)[nH]cnc23)c(C#N)c1F` was tested. Which MIC (Pseudomonas aeruginosa [5]) did it give?
**A.** The MIC was 500 µg/mL (≈ 1110 µM).

**Q.** What about the zone of inhibition at 1000 µg/mL (Candida albicans) of the same compound?
**A.** Its zone of inhibition at 1000 µg/mL is 6 mm.

**Q.** What about the zone of inhibition at 1000 µg/mL (Pseudomonas aeruginosa [1]) of the same compound?
**A.** Its zone of inhibition at 1000 µg/mL is 9.5 mm.

**Q.** And the zone of inhibition at 1000 µg/mL (Staphylococcus aureus [2])?
**A.** The zone of inhibition at 1000 µg/mL was 8.9 mm.

**Q.** What about the “diameter of the inhibition zone (DIZ)” value (Escherichia coli [3]) of the same compound?
**A.** The value was “inactive”.

**Q.** What about the zone of inhibition at 1000 µg/mL (Bacillus cereus [4]) of the same compound?
**A.** The zone of inhibition at 1000 µg/mL was 6 mm.

**Q.** And the MIC (Escherichia coli [6])?
**A.** The MIC was “inactive”.

**Q.** And the MIC (Staphylococcus aureus [7])?
**A.** The MIC was “inactive”.

**Q.** And the MIC (Bacillus cereus [8])?
**A.** The MIC was 500 µg/mL (≈ 1110 µM).

**Q.** With `Nc1ccc(N2CCCCC2)c2c(=O)[nH]cnc12` as the compound, how does the “diameter of the inhibition zone (DIZ)” value (Candida albicans) read?
**A.** Its value is “inactive”.

**Q.** What about the “diameter of the inhibition zone (DIZ)” value (Pseudomonas aeruginosa [1]) of the same compound?
**A.** Its value is “inactive”.

**Q.** What about the “diameter of the inhibition zone (DIZ)” value (Staphylococcus aureus [2]) of the same compound?
**A.** Its value is “inactive”.

**Q.** What about the zone of inhibition at 1000 µg/mL (Escherichia coli [3]) of the same compound?
**A.** Its zone of inhibition at 1000 µg/mL is 7.8 mm.

**Q.** What about the “diameter of the inhibition zone (DIZ)” value (Bacillus cereus [4]) of the same compound?
**A.** The value was “inactive”.

**Q.** How did the “diameter of the inhibition zone (DIZ)” value (Candida albicans) turn out when `Nc1ccc(Nc2ccc(F)cc2)c2c(=O)[nH]cnc12` was run?
**A.** Its value is “inactive”.

**Q.** What about the zone of inhibition at 1000 µg/mL (Pseudomonas aeruginosa [1]) of the same compound?
**A.** The zone of inhibition at 1000 µg/mL was 6 mm.

**Q.** What about the “diameter of the inhibition zone (DIZ)” value (Staphylococcus aureus [2]) of the same compound?
**A.** The value was “inactive”.

**Q.** And the “diameter of the inhibition zone (DIZ)” value (Escherichia coli [3])?
**A.** The value was “inactive”.

**Q.** What about the zone of inhibition at 1000 µg/mL (Bacillus cereus [4]) of the same compound?
**A.** The zone of inhibition at 1000 µg/mL was 6 mm.

**Q.** `CCN(CC)c1ccc(Nc2c(Cl)c(Cl)c(C#N)c(Cl)c2C#N)c2nc[nH]c(=O)c12` was tested. Which “diameter of the inhibition zone (DIZ)” value (Candida albicans) did it give?
**A.** The value was “inactive”.

**Q.** And the zone of inhibition at 1000 µg/mL (Pseudomonas aeruginosa [1])?
**A.** The zone of inhibition at 1000 µg/mL was 7.5 mm.

**Q.** What about the zone of inhibition at 1000 µg/mL (Staphylococcus aureus [2]) of the same compound?
**A.** Its zone of inhibition at 1000 µg/mL is 7.7 mm.

**Q.** And the zone of inhibition at 1000 µg/mL (Escherichia coli [3])?
**A.** The zone of inhibition at 1000 µg/mL was 6 mm.

**Q.** And the zone of inhibition at 1000 µg/mL (Bacillus cereus [4])?
**A.** The zone of inhibition at 1000 µg/mL was 6 mm.

**Q.** What does the source list for `CN(C)c1ccc(N)c2nc[nH]c(=O)c12`?
**A.** diameter of the inhibition zone (DIZ) (Candida albicans): inactive; diameter of the inhibition zone (DIZ) (Pseudomonas aeruginosa [1]): inactive; diameter of the inhibition zone (DIZ) (Staphylococcus aureus [2]): inactive; zone of inhibition at 1000 µg/mL (Escherichia coli [3]): 8.5 mm; diameter of the inhibition zone (DIZ) (Bacillus cereus [4]): inactive

**Q.** What does the source list for `Cc1cccc(Nc2ccc(N)c3nc[nH]c(=O)c23)c1`?
**A.** diameter of the inhibition zone (DIZ) (Candida albicans): inactive; diameter of the inhibition zone (DIZ) (Pseudomonas aeruginosa [1]): inactive; diameter of the inhibition zone (DIZ) (Staphylococcus aureus [2]): inactive; zone of inhibition at 1000 µg/mL (Escherichia coli [3]): 6.5 mm; diameter of the inhibition zone (DIZ) (Bacillus cereus [4]): inactive

**Q.** Which results are given for `Nc1ccccc1Nc1ccc([N+](=O)[O-])c2nc[nH]c(=O)c12`?
**A.** diameter of the inhibition zone (DIZ) (Candida albicans): inactive; diameter of the inhibition zone (DIZ) (Pseudomonas aeruginosa [1]): inactive; diameter of the inhibition zone (DIZ) (Staphylococcus aureus [2]): inactive; zone of inhibition at 1000 µg/mL (Escherichia coli [3]): 7.8 mm; diameter of the inhibition zone (DIZ) (Bacillus cereus [4]): inactive

**Q.** For `Cc1ccc(Nc2ccc(N)c3nc[nH]c(=O)c23)cc1C`, which “diameter of the inhibition zone (DIZ)” value (Candida albicans) is on record?
**A.** Its value is “inactive”.

**Q.** And the “diameter of the inhibition zone (DIZ)” value (Pseudomonas aeruginosa [1])?
**A.** Its value is “inactive”.

**Q.** What about the zone of inhibition at 1000 µg/mL (Staphylococcus aureus [2]) of the same compound?
**A.** Its zone of inhibition at 1000 µg/mL is 6.5 mm.

**Q.** And the “diameter of the inhibition zone (DIZ)” value (Escherichia coli [3])?
**A.** The value was “inactive”.

**Q.** What about the “diameter of the inhibition zone (DIZ)” value (Bacillus cereus [4]) of the same compound?
**A.** Its value is “inactive”.
